Compound activity deposited in PubChem BioAssay by several laboratories.
Sampled rows, rich in hits. Any-hit rate of the full collection: about 9.6%.
PMI activator – activators of human phosphomannose isomerase. activation factor at 20 µM. purified human PMI, coupled resazurin fluorescence, 20 min; active compounds read high; 1 = vehicle control, 0 substrate-free wells. P34949. actives 0.005% (n = 190,000);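 active means activation factor of 2 or more at 20 µM, relative to plate controls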
Target sequence (P34949 whole entry, looked up): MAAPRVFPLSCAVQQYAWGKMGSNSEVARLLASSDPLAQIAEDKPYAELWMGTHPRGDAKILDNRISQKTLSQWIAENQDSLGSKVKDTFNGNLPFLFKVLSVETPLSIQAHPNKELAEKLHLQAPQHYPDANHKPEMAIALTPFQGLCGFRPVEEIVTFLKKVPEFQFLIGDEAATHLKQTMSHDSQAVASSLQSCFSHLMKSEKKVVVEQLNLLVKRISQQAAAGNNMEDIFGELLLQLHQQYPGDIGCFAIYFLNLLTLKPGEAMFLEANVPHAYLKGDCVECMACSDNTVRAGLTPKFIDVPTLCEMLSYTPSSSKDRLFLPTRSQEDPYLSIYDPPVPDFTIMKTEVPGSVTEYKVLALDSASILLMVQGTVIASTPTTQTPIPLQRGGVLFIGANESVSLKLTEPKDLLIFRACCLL
PMI act satM6P – activators of human phosphomannose isomerase at near-saturating mannose 6-phosphate; P34949; AID 1216; coupled PMI enzyme assay, resazurin fluorescence, 20 min; active compounds read high; 1 = untreated enzyme, 0 = substrate-free blank; actives 0.34% (n = 190,000); activation factor at 20 µM;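 active means activation factor of 2 or more at 20 µM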
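Material: human phosphomannose isomerase with PGI, G6PDH, diaphorase coupling enzymes. Quantity: 15 ng/mL PMI. Medium: HEPES pH 7.4 buffer with MgCl2 and Tween-20. Reagent: Near-saturating mannose-6-phosphate, 1.0 mM. Compound: 20 µM single dose. Times: enzyme reaction with compound 20 min at room temperature. Detection: resorufin fluorescence at Ex 544/Em 590 nm.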
bCat KO growth – beta-catenin-lacking colon tumor cell growth suppression; viability, % at 10 µM; actives 1.5% (n = 140,000); HCT116 beta-catenin knockout viability, CellTiter-Glo, 60 h; active compounds read low; AID 818;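 active means viability at or under a set limit, the compound median less 4 SD, cut at about 6% in these data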
Lmaj promast – Leishmania major promastigote growth inhibition | Leishmania major promastigotes, resazurin fluorescence viability | inhibition, % at 10 µM | actives 9% (n = 200,000) | AID 1063; in the data active means inhibition above about 50%;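 further: promastigotes grown with compound for 44 hours at 28 °C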
HCT116 PTEN-null – growth suppressors of cells with PTEN tumor suppressor deletion; HCT116 PTEN-null viability, CellTiter-Glo, 60 h; active compounds read low; viability, % at 10 µM; actives 1.2% (n = 140,000); AID 827;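 active means viability at or below a set limit, 4 SD under the median of all tested compounds, cut at about 3.7% in these data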;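 further: PTEN knockout HCT116 line with beta catenin targeted HCT116 as companion control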
Each line names hits and unclear results; the compound was inactive in the other large screens.

CCn1nc(C)cc1C(=O)N1CCCC(C(=O)c2ccc3ccccc3c2)C1 (stereo not given)	none (no result: bCat KO growth, HCT116 PTEN-null)
COc1cc(/C=N/NC(=O)COc2cc(C)cc(C)c2)ccc1OS(=O)(=O)c1ccc(C)cc1	none
C/C(=N\Nc1ccc([N+](=O)[O-])cc1)c1ccc(O)cc1	none (no result: bCat KO growth, HCT116 PTEN-null)
CC(=O)c1ccc(NC(=S)NCCc2ccccn2)cc1	Lmaj promast 71
O=C(Nc1ccc(N2CCCCC2)cc1)c1ccccn1	none (no result: bCat KO growth, HCT116 PTEN-null)
COc1ccc(OCC(=O)NCCCN2CCOCC2)cc1	none
COc1ccc(C2C3=C(Nc4ncnn42)c2ccccc2CC3)cc1OC (stereo not given)	none
OCCC1CN(Cc2nc3c(s2)CCCC3)CCN1CCc1ccccc1 (stereo not given)	Lmaj promast 76 (no result: bCat KO growth, HCT116 PTEN-null)
CCOC(=O)N1CCC2(CC1)C(C#N)=C(N)Oc1c2c(C)nn1-c1cccc(Cl)c1	PMI act satM6P 2
CC1CN(Cc2cc(=O)[nH]c(C3CC3)n2)CC(C)O1 (stereo not given)	none
NS(=O)(=O)c1ccc(CCNC(=O)COC(=O)/C=C/c2ccc(Cl)cc2)cc1	none (no result: bCat KO growth, HCT116 PTEN-null)
CCn1ncc(Br)c1C(=O)Nc1ccc(F)c([N+](=O)[O-])c1	none
CCOC(=O)c1c(C)[nH]c(C2=NNC(=Nc3cccc(Cl)c3)SC2)c1C	bCat KO growth 2.8, HCT116 PTEN-null 2.1
O=C(NCCC1=CCCCC1)C(=O)NCC(c1ccco1)N1CCN(c2ccc(F)cc2)CC1 (stereo not given)	Lmaj promast 80
CC1CCCC(NC(=O)COC(=O)CCSc2ccccc2)C1C (stereo not given)	none (no result: bCat KO growth, HCT116 PTEN-null)
COc1cccc(Cn2cc(N)cn2)c1	Lmaj promast 98 (no result: PMI activator, PMI act satM6P, bCat KO growth, HCT116 PTEN-null)
Cc1ccc2cc(C(c3nnnn3C(C)(C)C)N3CCCC3)c(=O)[nH]c2c1C (stereo not given)	none (no result: bCat KO growth, Lmaj promast, HCT116 PTEN-null)
N#CC1=C(N)Oc2c(ccc3cccnc23)C1c1cccnc1 (stereo not given)	bCat KO growth 4.5
Cc1cc(C)cc(NC(=S)/C(=C(\[O-])c2ccc(Cl)cc2Cl)[n+]2ccccc2)c1	none (no result: bCat KO growth, HCT116 PTEN-null)
COc1ccc(C(=O)NC(=S)N(Cc2ccccc2)Cc2ccccc2)cc1	Lmaj promast 90
CCN(c1ccccc1)S(=O)(=O)c1ccc(Oc2ccc(-n3ccnc3)cc2)nc1	Lmaj promast 76.0 (no result: PMI activator, PMI act satM6P)
Cc1onc(-c2ccccc2)c1C(=O)N/N=C/c1ccc([N+](=O)[O-])s1	bCat KO growth 2.9, Lmaj promast 100, HCT116 PTEN-null 2.6
COC(=O)c1ccc(C)c(NS(=O)(=O)c2ccc(OC)c(OC)c2)c1	Lmaj promast 100
COCCOC(=O)c1c(C)n(C)c2ccc(OC(=O)C3CC3)cc12	none
CN(C)/C=C(\C#N)C(=O)Nc1ccc(O)cc1F	none (no result: bCat KO growth, HCT116 PTEN-null)
O=c1c2sccc2n(Cc2cc(=O)n3ccccc3n2)c(=O)n1-c1ccccc1	none
Cc1c(/C=N/NC(=O)c2ccc(O)cc2)c2ccccn2c1C(=O)c1ccc(F)cc1	Lmaj promast 92
S=c1[nH]nc(-c2ccncc2)n1/N=C/C(Cl)=C\c1ccccc1	Lmaj promast 53.1 (no result: bCat KO growth, HCT116 PTEN-null)
CCOC(=O)C1CCCN(C(=O)c2ccco2)C1 (stereo not given)	none
CCOc1cc(C(=O)N2CCN(C/C=C/c3ccccc3)CC2)cc(OCC)c1OCC	Lmaj promast 65.9
O=C(c1ccco1)N1CCN(C(c2ccc(Cl)cc2)c2nnnn2Cc2ccccc2)CC1 (stereo not given)	Lmaj promast 84.9
COc1ccccc1OCCn1cc(/C=N/n2cnnc2)c2ccccc21	none
CNC(=O)CSc1nnc(-c2ccncc2)n1Cc1ccccc1	none
O=c1c2ccccc2nc2n1C(CSCc1ccc(Cl)cc1)CS2 (stereo not given)	Lmaj promast 59.5
O=C(Cn1c(C(=O)NCCCN2CCOCC2)cc2sccc21)c1ccccc1	Lmaj promast 80.9
CCCC1CCc2c(sc(N)c2C(N)=O)C1 (stereo not given)	none
O=C(NC(=S)N(CCCCO)C1CCCCC1)c1sc2ccccc2c1Cl	Lmaj promast 92
Cc1ccc(Nc2nc(OC(C(F)(F)F)C(F)(F)F)nc(N3CCOCC3)n2)cc1	none
O=C(NC(=S)N(CCc1ccccc1)CCc1ccccc1)c1ccco1	Lmaj promast 95
O=C(NCCCN1CCOCC1)c1sc2ccccc2c1Cl	Lmaj promast 80 (no result: bCat KO growth, HCT116 PTEN-null)
COc1nc(N2CCOCC2)nc(C)c1[N+](=O)[O-]	Lmaj promast 62
